Hits are enriched below; roughly 3.5% of the tested compounds scored in any of these assays.
PGC1a acetyl inh: modulators of PGC1a acetylation; U2OS PGC1a acetylation, AlphaScreen anti-acetyl-lysine; with virally co-expressed GCN5 acetyltransferase; 350,000 compounds, 0.17% hits; inhibition, % at 15.6 µM; AID 651687;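 active means every replicate shows inhibition of at least 40%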
Cneo AK release: Cryptococcus neoformans lysis via adenylate kinase release; C. neoformans lysis, adenylate kinase release luminescence, 4 h; normalised: neutral wells 0, clomiphene wells 100; 360,000 compounds, 0.2% hits; lysis activity, % at 15 µM;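 active means mean lysis activity across replicates of at least 80%, whatever share of replicates individually reach that level; inactive means mean lysis activity below 80%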
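Assay system: log-phase C. neoformans yeast / Quantity: yeast cell density of 5 × 10^6 cells/mL / Medium: fresh YPD growth medium / Compound: single dose / Timing: static 4 h at 37 °C with compound, 1 h detection / Measured by: adenylate kinase release luminescence / Read-out: lysis from increased AK signal / Benchmarks: Clomiphene as positive lysis control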
ERAP1 HTS inh: ERAP1 (human) enzyme inhibition; recombinant ERAP1, Leu-AMC fluorescence, 60 min; AID 652197; 340,000 compounds, 0.15% hits; inhibition, % at 10.7 µM;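 active means mean replicate inhibition of at least 30%, or all replicates individually reaching that 30% level; inactive means mean below 30% and not every replicate reaching it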
Target sequence (Q9NZ08 whole entry, looked up): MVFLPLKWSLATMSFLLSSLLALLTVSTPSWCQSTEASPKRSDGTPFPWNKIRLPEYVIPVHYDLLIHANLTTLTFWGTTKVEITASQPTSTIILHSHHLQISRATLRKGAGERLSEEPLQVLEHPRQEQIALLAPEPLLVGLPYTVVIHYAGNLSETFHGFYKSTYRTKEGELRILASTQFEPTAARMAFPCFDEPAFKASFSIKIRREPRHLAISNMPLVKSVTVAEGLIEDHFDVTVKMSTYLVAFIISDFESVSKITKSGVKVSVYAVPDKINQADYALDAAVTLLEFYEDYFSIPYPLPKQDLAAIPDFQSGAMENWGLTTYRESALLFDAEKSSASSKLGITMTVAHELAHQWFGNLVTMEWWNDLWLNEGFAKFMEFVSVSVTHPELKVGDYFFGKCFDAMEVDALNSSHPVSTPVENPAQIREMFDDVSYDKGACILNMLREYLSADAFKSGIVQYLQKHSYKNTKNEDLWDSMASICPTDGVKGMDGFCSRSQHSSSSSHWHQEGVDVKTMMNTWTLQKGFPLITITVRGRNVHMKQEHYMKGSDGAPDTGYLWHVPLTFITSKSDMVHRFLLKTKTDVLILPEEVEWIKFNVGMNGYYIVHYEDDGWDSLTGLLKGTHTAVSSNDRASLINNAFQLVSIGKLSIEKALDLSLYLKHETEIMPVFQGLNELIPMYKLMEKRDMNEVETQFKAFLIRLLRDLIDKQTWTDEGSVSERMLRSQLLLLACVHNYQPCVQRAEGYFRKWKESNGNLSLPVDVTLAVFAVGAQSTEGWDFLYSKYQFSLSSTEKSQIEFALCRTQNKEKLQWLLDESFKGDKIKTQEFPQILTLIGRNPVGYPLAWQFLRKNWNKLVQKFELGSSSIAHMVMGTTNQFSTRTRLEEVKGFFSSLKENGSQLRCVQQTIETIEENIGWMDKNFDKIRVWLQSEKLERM
rRNA inh HTS: inhibits bacterial ribosomal RNA function over humanized ribosomes | GFP signal change (wild-type ribosome), % (no concentration beside the values) | AID 720706 | 350,000 compounds, 1.6% hits | E. coli WT GFP vs humanized-ribosome RFP mutants, fluorescence, 24 h; hits give low values; DMSO median 0, no signal -100;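 active means significant combined selectivity score with lowered wild-type GFP, culture density cut under 30%, mutant RFP and density less affected; inactive means any of these conditions unmet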
Env fusion inh: inhibitors of HIV Env-mediated cell fusion. HeLa-JRFL Env/CEM21 cell fusion, luciferase. inhibition, % at 12.3 µM. 360,000 compounds, 1.1% hits. AID 651610;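 active means mean replicate inhibition score of at least 50 and every replicate individually at or above 50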
FGF22 binding: FGF22 (human) thermal shift binding; Q9HCT0; recombinant FGF22 thermal shift, SYPRO orange fluorescence; percent of sucrose octasulfate shift, DMSO zero; activity (Tm shift, normalised), % at 9.99 µM; 340,000 compounds, 1.5% hits;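 active means mean Tm shift, scaled 0 neutral to 100 positive control, at about 1.3% or above, every replicate too, limit read from the data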
A number is an active result; 0 = inactive; - = not tested or not shown; ! = not active in a repeat; [ ] = remark or other dose.

SMILES	PGC1a acetyl inh	Cneo AK release	ERAP1 HTS inh	rRNA inh HTS	Env fusion inh	FGF22 binding
CCOc1ccc(/C=C/C(=O)CCC(=O)O)cc1	0	0	0	0	0	43
CN(C)CC(=O)N1[C@@H](C#N)[C@H](c2ccccc2-c2ccc(C(=O)N(C)C)cc2)[C@@H]1CO	-	-	0	0	-	-
CC1(C)CCC(C)(C)NC(=S)N1	0	0	0	0	0	0
C[C@@H]1CCCCO[C@@H](CN(C)CC2CCCCC2)[C@H](C)CN([C@@H](C)CO)C(=O)c2cc(NC(=O)Nc3ccc4c(c3)OCO4)ccc2O1	0	0	0	0	0	1.4
COc1ccc(N(C)S(=O)(=O)c2cccc(C(=O)OCC(=O)c3c(N)n(C)c(=O)n(C)c3=O)c2)cc1	0	0	0	0	0	0
COc1cc(CNc2nccn3ccnc23)cc(OC)c1	0	0	0	0	0	0
C[C@H]1CN([C@@H](C)CO)C(=O)c2cccc(N(C)C)c2O[C@H]1CN(C)Cc1ccc(C(=O)O)cc1	0	0	0	0	0	0
O=C(CCC1CCN(Cc2ccccc2Cl)CC1)NC1CC1	94.6	0	0	0	0	0
CCOc1cccc(C(=O)N(Cc2ccco2)C2CCS(=O)(=O)C2)c1 (stereo unspecified)	0	0	-	-	-	-
Cc1ccc(C(=O)Nc2ccc(O)cc2C(=O)O)cc1C	0	0	0	-25	-	0
COc1cc(NC(=O)c2ccc(C)cc2C)ccc1NC(=O)c1cc2ccccc2o1	-	0	0	0	0	0
C[N+]1(CC(=O)OCCCc2ccccc2)CCCC1	-	-	77.0	0	0	0
C[C@@H]1CN([C@H](C)CO)C(=O)CCCn2nncc2CO[C@@H]1CN(C)S(=O)(=O)c1cn(C)cn1	101!	0	0	0	0	0
CC1(C)Cc2c(sc(/N=C/N3CCCCC3)c2C#N)C(C)(C)N1	0	0	0	0	0	0
CC[N+]1(CC(O)COC2CC(C)CC(C)(C)C2)CCOCC1 (stereo unspecified)	0	0	107.5	0	0	0
COc1ccc(S(=O)(=O)/N=C2/NC(=O)/C(=C/c3ccco3)S2)cc1	-	-	0	0	-	1.4
Cc1onc(-c2ccccc2)c1C(=O)OCCOc1cccc(Cl)c1	-	0	0	0	74.7	0
O=C(Nc1ccc(NC(=O)c2ccco2)cc1)c1ccco1	-	0	0	0	0	0
NC(=O)COC(=O)CCCSc1nc2ccccc2s1	0	0	0	0	0	0
COc1ccccc1N(CC(=O)NCCSc1ccccc1)S(C)(=O)=O	0	0	-	-	0	-
COC(=O)c1ccc(-n2c(C)ccc2-c2ccccc2)cc1	0	0	0	-22.1	-	0
O=S(=O)(c1ccccc1)[C@@]1(c2ccc(Br)cc2)C[C@@H]2ON=C(c3cccc(Br)c3)[C@@H]2C1	0	0	-	0	0	0
COc1cc(Br)cc(CN2CCN(C/C=C/c3ccccc3)CC2)c1O	0	0	0	-34	-	0
CCc1ccc(-n2c(=S)sc3c(=O)[nH]c(SCC(=O)NC4CCCCC4)nc32)cc1	0	0	0	0	0	43.5
C=C1C(=O)[C@]23C[C@H]1CCC2[C@@]1(C)C(C[C@@H]3O)[C@](C)(C(=O)OC)CC[C@@H]1OC(C)=O (stereo partly specified)	103	0	0	0	0	-
SMILES	PGC1a acetyl inh	Cneo AK release	ERAP1 HTS inh	rRNA inh HTS	Env fusion inh	FGF22 binding
COc1cc(-c2nc3cccc(C)n3c2NCC2CCCO2)ccc1O (stereo unspecified)	0	-	0	-	0	43.1
COc1ccc(S(=O)(=O)Nc2ccc3c(c2)C(=O)N([C@H](C)CO)C[C@H](C)[C@H](CN(C)Cc2ccc(C(F)(F)F)cc2)OCCCC[C@H](C)O3)cc1	0	0	0	0	0	0
NCC[C@H]1CC[C@H](NC(=O)NC2CCCCC2)[C@@H](CO)O1	0	0	0	0	0	0
O=C(O)c1cccc(Nc2nc(-c3ccccc3)nc3ccccc23)c1	0	0	0	0	0	0
c1ccc(-n2c(SCc3nc(-c4cccs4)no3)nnc2-c2ccco2)cc1	0	-	0	-22	-	0
Cc1ccc(NC(=O)COC(=O)/C=C/c2ccc(Br)o2)cc1S(=O)(=O)N(C)C	-	-	0	0	0	43
O=C(Nc1ccccc1C(=O)N1CCCC1)c1ccccc1	0	0	0	0	-	0
O=C(CCCc1nc(-c2ccccc2)no1)Nc1cccnc1	0	0	-	-	0	-
O=C(NCc1ccccn1)c1ccc(COc2ccc(Cl)cc2)o1	0	0	-	-	-	-
O=C(NC(=S)Nc1nc(-c2cccc([N+](=O)[O-])c2)cs1)c1ccccc1Cl	0	-	0	-19.0	0	0
COc1ccc(/C=C2\SC(N3CCCCC3)=NC2=O)cc1	0	0	0	0	0	0
COc1ccccc1CNC(=O)C[C@@H]1C[C@H]2c3cc(NC(=O)Nc4ccccc4F)ccc3O[C@H]2[C@@H](CO)O1	0	94	0	0	0	0
CC1=NN(C(=O)c2ccccc2)C(O)(c2ccc(Br)cc2)C1 (stereo unspecified)	0	-	-	0	79.7	0
Cc1ccc2c(c1)N(CC(=O)NC1CCCC1)C(=O)CO2	-	-	0	0	0	0
C[C@@H]1CN([C@@H](C)CO)S(=O)(=O)c2ccc(/C=C/c3ccccc3)cc2O[C@@H]1CN(C)C(=O)C1CC1	0	0	0	0	55.3[16.7 µM]	0
O=C(NNC(=O)c1cccs1)c1ccccc1	0	-	0	0	0	0
COc1ccccc1CN(C)C(=O)CN1CCN(C(=O)c2cccs2)CC1	0	0	0	0	68.0	0
C[C@@H]1CCCCO[C@@H](CN(C)Cc2ccc(C(F)(F)F)cc2)[C@H](C)CN([C@@H](C)CO)C(=O)c2cc(NC(=O)Nc3ccc4c(c3)OCO4)ccc2O1	0	0	0	0	55[16.7 µM]	0
Cc1cc(C)c(N(CC(=O)NC(C)(C)C)C(=O)CNC(=O)c2cccs2)c(C)c1	0	-	0	0	0	0
CCCNC(=O)N1CC2(C1)[C@@H](c1ccccc1)[C@@H](CO)N2CC1CCCC1	0	-	0	0	-	0
Cc1nc2nc(SCC(=O)O)nn2c(C)c1Cc1ccccc1Cl	-	-	0	0	0	43.2
O=S(=O)(Nc1cc(Sc2ncn[nH]2)c(O)c2ccccc12)c1ccccc1	72	-	56	0	0	43
CCn1c(=O)c2sccc2n(Cc2ccc(C)cc2)c1=O	-	0	0	0	0	0
O=C(CN1CC(=O)Nc2ccccc21)NCCc1ccc(Cl)cc1Cl	0	-	0	0	0	44
O=S1(=O)c2ccc(Br)cc2OCCC2CCCCN21 (stereo unspecified)	-	-	-	-21	0	0
Cc1cc(C)n(-c2ccc3cccc(NS(C)(=O)=O)c3n2)n1	0	0	-	-	60	-
